From PubChem BioAssay come the findings set out here.

A short description of assay [1]: RPL19A-GFP modulators, yeast TOR pathway, confirmation, cell-based, S. cerevisiae, flow cytometry, cherry picks, mother/daughter gates (AID 2270;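 active = GFP response below 50% of the DMSO control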). The settings on record: S. cerevisiae RPL19A-GFP strain, 3 h, at 10 µM, stronger effect = lower value, 100 = same GFP as DMSO wells.
Assay [2] is described as follows: LAP4-GFP expression modulators in yeast, confirmation, cell-based, cherry picks, flow cytometry, mother/daughter gates (AID 2271;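 active = GFP response above 150% of the DMSO control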;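 note: ratio of sample to DMSO plate mean so 100% equals DMSO level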). The settings on record: S. cerevisiae LAP4-GFP strain, 3 h, at 10 µM, stronger effect = higher value, 100 means same as DMSO control. The essentials:
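Material: Alexa 633-stained baker's yeast GFP-fusion strain; Compound dosing: single test-compound dose, 10 µM final; Incubation: 30 °C, 3 h compound incubation, rotating; Detection: HT flow cytometry, GFP fluorescence channel; Control set: positive rapamycin (400 ng/mL), negative DMSO.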
A general note: Flow cytometry measures light scatter and fluorescence of single cells or particles in a stream.

The nature of assay [3]: modulators of MEP2-GFP levels in yeast, confirmation, S. cerevisiae, flow cytometry GFP, cherry picks (AID 2272;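 active = GFP response above 150% of the DMSO control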;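 note: ratio of well signal to plate DMSO mean so 100% equals DMSO level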). The settings on record: S. cerevisiae MEP2-GFP strain, 3 h, at 10 µM, stronger effect = higher value.
The nature of assay [4]: AGP1-GFP expression modulators, hit retest, confirmation, cell-based, flow cytometry, S. cerevisiae, cherry picks (AID 2273).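 Note: median GFP channel fluorescence over the whole cell population gate.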 The settings on record: S. cerevisiae AGP1-GFP strain, 3 h, at 10 µM.
A short description of assay [5]: modulators of CIT2-GFP expression in yeast, confirmation, S. cerevisiae, GFP fusion, cherry picks, mother/daughter gates (AID 2274). The settings on record: S. cerevisiae CIT2-GFP strain, flow cytometry, 3 h, at 10 µM, stronger effect = higher value.
Setting [6] is: measured here: daughter cell gate.
[7] abbreviates: measured here: mother cell gate.
Setting [8] is: measured here: daughter cell gate response.
[9] abbreviates: measured here: mother cell gate response.

Active and inactive are the calls of the source.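 Rule for the calls, unless noted: active = GFP response above 150% of the DMSO level; inconclusive = fewer than 70 events counted for a yeast strain; inactive = the rest.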

On to `CCOC(=O)CNc1c(-c2ccc(O)cc2)nc2ccccn12`, for which the GFP response vs DMSO is 98.5% (inactive) in assay [1], 99.3% in assay [1] (setting [6]), 98% in assay [1] (setting [7]) and 97.2% (inactive) in assay [3]. Moreover, the GFP response relative to DMSO was 100% (inactive) in assay [2], 104% in assay [2] (setting [8]) and 98.4% in assay [2] (setting [9]). The GFP response, % of DMSO in assay [4] is 104% (inactive); in assay [5], 101% (inactive); in assay [5] (setting [6]), 103%; in assay [5] (setting [7]) it was 103%.
Take `COc1cc(/C=C/C(=O)c2c(O)cc(C)oc2=O)cc(OC)c1O`: the GFP response vs DMSO in assay [1] was 98.2% (inactive); in assay [1] (setting [6]), 99.6%; in assay [1] (setting [7]) it was 96.8%; in assay [3] it was 105% (inactive). The GFP response relative to DMSO in assay [2] was 106% (inactive); in assay [2] (setting [8]), 104%; in assay [2] (setting [9]), 106%. In addition, the GFP response, % of DMSO in assay [4] was 101% (inactive); in assay [5], 97.3% (inactive); in assay [5] (setting [6]), 99.2%; in assay [5] (setting [7]) it was 94.4%.
For `NC(=O)c1ccc(Oc2ccc(-c3nnco3)cc2)c([N+](=O)[O-])c1`, the GFP response vs DMSO is 98.4% (inactive) in assay [1], 100% in assay [1] (setting [6]), 99.1% in assay [1] (setting [7]) and 100% (inactive) in assay [3]. Besides, the GFP response relative to DMSO in assay [2] was 93.8% (inactive); in assay [2] (setting [8]), 95.6%; in assay [2] (setting [9]), 94.2%. The GFP response, % of DMSO was 98.7% (inactive) in assay [4], 110% (inactive) in assay [5], 105% in assay [5] (setting [6]) and 112% in assay [5] (setting [7]).
Regarding `O=C(c1cc(-c2cccc(Cl)c2)on1)N1CCc2ccccc2C1`, the GFP response vs DMSO was 99.2% (inactive) in assay [1], 100% in assay [1] (setting [6]), 99.5% in assay [1] (setting [7]) and 99% (inactive) in assay [3]. Besides, the GFP response relative to DMSO in assay [2] was 95.7% (inactive); in assay [2] (setting [8]) it was 95.9%; in assay [2] (setting [9]) it was 95.2%. The GFP response, % of DMSO was 104% (inactive) in assay [4], 97.3% (inactive) in assay [5], 97.4% in assay [5] (setting [6]) and 96.8% in assay [5] (setting [7]).
As to `[O-][n+]1cccc2c(Br)cc(Br)c(O)c21`, the GFP response vs DMSO in assay [1] is 98.2% (inactive); in assay [1] (setting [6]) it was 99.6%; in assay [1] (setting [7]), 95.6%; in assay [3] it was 178% (active). In addition, the GFP response relative to DMSO in assay [2] is 258% (active); in assay [2] (setting [8]), 215%; in assay [2] (setting [9]) it was 251%. For the same molecule, the GFP response, % of DMSO in assay [4] was 112% (inactive); in assay [5] it was 101% (inactive); in assay [5] (setting [6]) it was 103%; in assay [5] (setting [7]) it was 95.7%.
In the case of `Oc1c(Br)cc(Br)cc1C=Nc1ccc2[nH]ncc2c1`, the GFP response vs DMSO in assay [1] is 99.5% (inactive); in assay [1] (setting [6]), 89.2%; in assay [1] (setting [7]), 97.2%; in assay [3] it was 112% (inactive). The GFP response relative to DMSO is 185% (active) in assay [2], 124% in assay [2] (setting [8]) and 176% in assay [2] (setting [9]). Besides, the GFP response, % of DMSO in assay [4] is 102% (inactive); in assay [5], 96.4% (inactive); in assay [5] (setting [6]), 102%; in assay [5] (setting [7]), 87.5%.
Consider `COc1ccc(-c2cc(C(F)(F)F)nc(N3CCOCC3)n2)cc1OC`, for which the GFP response vs DMSO in assay [1] is 100% (inactive); in assay [1] (setting [6]), 100%; in assay [1] (setting [7]), 98.4%; in assay [3], 126% (inactive). Further, the GFP response relative to DMSO in assay [2] was 101% (inactive); in assay [2] (setting [8]), 101%; in assay [2] (setting [9]), 102%. The GFP response, % of DMSO in assay [4] was 99.5% (inactive); in assay [5] it was 110% (inactive); in assay [5] (setting [6]) it was 114%; in assay [5] (setting [7]) it was 109%.
As to `COc1ccc(/C=N/Nc2nnc(C)n2N)cc1OC(C)=O`, the GFP response vs DMSO in assay [1] was 99.5% (inactive); in assay [1] (setting [6]) it was 100%; in assay [1] (setting [7]), 99%; in assay [3] it was 104% (inactive). Further, the GFP response relative to DMSO in assay [2] is 94.2% (inactive); in assay [2] (setting [8]), 96.5%; in assay [2] (setting [9]), 92.6%. Besides, the GFP response, % of DMSO is 102% (inactive) in assay [4], 104% (inactive) in assay [5], 104% in assay [5] (setting [6]) and 103% in assay [5] (setting [7]).
On to `O=[N+]([O-])c1cccc(/C=N/Nc2ncc(Br)cn2)c1`, for which the GFP response vs DMSO in assay [1] is 90.9% (inactive); in assay [1] (setting [6]) it was 88.5%; in assay [1] (setting [7]), 90.6%; in assay [3], 128% (inactive). Moreover, the results for the GFP response relative to DMSO in assay [2], in assay [2] (setting [8]) and in assay [2] (setting [9]) were 129% (inactive), 121% and 132%, respectively. For the same molecule, the GFP response, % of DMSO is 137% (inactive) in assay [4], 86.1% (inactive) in assay [5], 86.9% in assay [5] (setting [6]) and 83.7% in assay [5] (setting [7]).
For the molecule `COCCNC(=O)c1ccc(Cl)c(Cl)c1`, the GFP response vs DMSO was 97.2% (inactive) in assay [1], 95.6% in assay [1] (setting [6]), 95.3% in assay [1] (setting [7]) and 100% (inactive) in assay [3]. Moreover, the GFP response relative to DMSO in assay [2] is 102% (inactive); in assay [2] (setting [8]) it was 101%; in assay [2] (setting [9]), 96.1%. In addition, the GFP response, % of DMSO in assay [4] was 100% (inactive); in assay [5] it was 105% (inactive); in assay [5] (setting [6]), 103%; in assay [5] (setting [7]) it was 93.8%.
For the molecule `O=C(NCC(c1ccc(F)cc1)N1CCOCC1)c1cc(F)c(F)c(F)c1F` (configuration not stated), the GFP response vs DMSO was 100% (inactive) in assay [1], 99.6% in assay [1] (setting [6]), 101% in assay [1] (setting [7]) and 101% (inactive) in assay [3]. The GFP response relative to DMSO in assay [2] is 102% (inactive); in assay [2] (setting [8]), 102%; in assay [2] (setting [9]), 102%. Further, the GFP response, % of DMSO in assay [4] was 102% (inactive); in assay [5], 102% (inactive); in assay [5] (setting [6]) it was 101%; in assay [5] (setting [7]) it was 101%.
As to `C=CCOc1cccc(C(=O)/C=C2/C(=O)Nc3ccccc32)c1`, the GFP response vs DMSO in assay [1] is 102% (inactive); in assay [1] (setting [6]), 97.9%; in assay [1] (setting [7]) it was 98.8%; in assay [3], 112% (inactive). The figures for the GFP response relative to DMSO in assay [2], in assay [2] (setting [8]) and in assay [2] (setting [9]) were 114% (inactive), 107% and 117%, respectively. Also, the GFP response, % of DMSO is 105% (inactive) in assay [4], 102% (inactive) in assay [5], 103% in assay [5] (setting [6]) and 98.1% in assay [5] (setting [7]).
For the molecule `O=C(CNC(=O)c1ccncc1)N/N=C/c1cccc([N+](=O)[O-])c1`, the GFP response vs DMSO in assay [1] was 99.2% (inactive); in assay [1] (setting [6]) it was 98.6%; in assay [1] (setting [7]) it was 99.4%; in assay [3], 105% (inactive). In addition, the GFP response relative to DMSO in assay [2] was 97.9% (inactive); in assay [2] (setting [8]), 97.6%; in assay [2] (setting [9]), 98.3%. In addition, the GFP response, % of DMSO is 94.7% (inactive) in assay [4], 99.7% (inactive) in assay [5], 101% in assay [5] (setting [6]) and 99.7% in assay [5] (setting [7]).
In the case of `Cc1cccc(C(=O)Nc2ccc(O)cc2)c1`, the GFP response vs DMSO in assay [1] was 97.6% (inactive); in assay [1] (setting [6]), 97%; in assay [1] (setting [7]), 97.3%; in assay [3], 108% (inactive). In addition, the GFP response relative to DMSO was 100% (inactive) in assay [2], 99% in assay [2] (setting [8]) and 101% in assay [2] (setting [9]). For the same molecule, the GFP response, % of DMSO was 104% (inactive) in assay [4], 103% (inactive) in assay [5], 101% in assay [5] (setting [6]) and 104% in assay [5] (setting [7]).
Turning to `CCc1ccc2c(c1)C1(NN=C(c3cccc4ccccc34)S1)C(=O)N2` (configuration not stated), the GFP response vs DMSO in assay [1] was 96% (inactive); in assay [1] (setting [6]) it was 96.7%; in assay [1] (setting [7]), 93.1%; in assay [3], 97.2% (inactive). For the same molecule, the values for the GFP response relative to DMSO in assay [2], in assay [2] (setting [8]) and in assay [2] (setting [9]) were 111% (inactive), 105% and 114%, respectively. The GFP response, % of DMSO in assay [4] is 102% (inactive); in assay [5] it was 93.1% (inactive); in assay [5] (setting [6]), 99.3%; in assay [5] (setting [7]), 88.2%.
Consider `O=C(OCCOc1ccccc1)c1n[nH]c2ccccc12`, for which the GFP response vs DMSO in assay [1] is 96.4% (inactive); in assay [1] (setting [6]), 95.7%; in assay [1] (setting [7]), 97.2%; in assay [3], 97.5% (inactive). Besides, the values for the GFP response relative to DMSO in assay [2], in assay [2] (setting [8]) and in assay [2] (setting [9]) were 103% (inactive), 97.9% and 101%, respectively. Further, the GFP response, % of DMSO in assay [4] is 102% (inactive); in assay [5] it was 102% (inactive); in assay [5] (setting [6]), 104%; in assay [5] (setting [7]) it was 100%.
Consider `CCn1c(=O)c(C(=O)NCc2ccc(OC)c(OC)c2)c(O)c2ccccc21`, for which the GFP response vs DMSO is 97.6% (inactive) in assay [1], 99.1% in assay [1] (setting [6]), 99.2% in assay [1] (setting [7]) and 100% (inactive) in assay [3]. The GFP response relative to DMSO in assay [2] was 94.1% (inactive); in assay [2] (setting [8]), 92.8%; in assay [2] (setting [9]) it was 94%. The GFP response, % of DMSO in assay [4] is 103% (inactive); in assay [5] it was 105% (inactive); in assay [5] (setting [6]), 106%; in assay [5] (setting [7]), 106%.
